“Also recorded” adds a separate entry of the source.
How the values were obtained:
[1] = system: HLA-A2 molecules on T2 cell surface; assay: T2 cell binding assay; design: species or system human; conditions: in words
Outline: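 T2 cells (1 × 10^6/mL) incubated 18 h at 37°C, 5% CO2 with 50 µg/mL peptide in RPMI-1640 plus 3 µg/mL human β2-microglobulin; no-peptide blank included. Washed three times in PBS, stained 30 min with FITC anti-HLA-A2, MFI read by flow cytometry. FI = (MFI peptide − MFI blank)/MFI blank. Classes: FI >1.0 high, 0.5–1.0 medium, <0.5 low.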

CD8+T cells = assay: IFN-γ ELISA of DC/CD8+T cell co-culture supernatant; assay type: cell-based, human; conditions: for IFN-γ content in culture medium (ELISA): 12th day of co-cultivation of DCs and CD8+T cells, compared with NP-CTL; for capacity of induced CTLs to produce IFN-γ: ELISA and ELISPOT taken together, compared to other peptides of CT23
CTLs = assay: IFN-γ ELISPOT of peptide-induced CTLs; assay type: cell-based, human; conditions: CTLs 1 × 10^5 cells/well, 20 hours; compared to NP-CTL
Outline: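 CTLs from HLA-A2+ donor CD8+ T cells stimulated with DCs loaded with peptide (50 μg/mL) or recombinant protein (100 μg/mL). Ratio 10:1, rhIL-2 20 ng/mL, restimulation days 7 and 12, harvested day 15. Added to anti-IFN-γ-coated wells with PHA positive and background control wells; 20 h at 37°C, 5% CO2. Biotinylated antibody, streptavidin–enzyme conjugate and substrate added; spots counted by analyzer.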

U87 (HLA-A *0201+,CT23+) = assay: Cytotoxicity assay; assay type: cell-based, human; conditions: LDH release, effector:target 50:1, 4 h; mean±standard deviation; SD
Outline: (§1)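 Effectors: CD8+ T cells from HLA-A2+ donor PBMCs, co-cultured 10:1 with peptide- or protein-loaded DCs. rhIL-2 20 ng/mL from day 2; restimulated days 7 and 12; collected day 15. Targets grown in RPMI-1640/10% FBS. After 4 h, supernatant incubated with LDH substrate 30 min at RT in the dark, then stopped and read at OD490. Killing % = (experimental − effector and target spontaneous release)/(target maximum − target spontaneous release).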

[2] = system: OVCAR-3 (HLA-A *0201+, CT23+); assay: Cytotoxicity assay; assay type: cell-based, human; conditions: LDH release, effector:target 50:1, 4 h; mean±standard deviation; SD
Outline: as §1

[3] = system: SKOV3 (HLA-A *0201−, CT23+); assay: Cytotoxicity assay; assay type: cell-based, human; conditions: LDH release, effector:target 50:1, 4 h
Outline: as §1

[4] = system: T2 cells loaded with peptide P7; assay: Cytotoxicity assay; assay type: cell-based, human; conditions: LDH release, effector:target 50:1, 4 h; mean±standard deviation; SD
Outline: as §1

[5] = system: T2 cells without loading peptides; assay: Cytotoxicity assay; assay type: cell-based, human; conditions: LDH release, effector:target 50:1, 4 h
Outline: as §1

| Sequence | binding affinity to HLA-A2 molecules (class by FI) [1] | IFN-γ content in culture medium (ELISA) (CD8+T cells) | capacity of induced CTLs to produce IFN-γ (CD8+T cells) | further results |
| --- | --- | --- | --- | --- |
| ALLTPTWKA [P1] | higher binding affinity | statistical significance compared with NP-CTL | stronger capacity to produce IFN-γ | – |
| ALLVLCYSI [P7] | higher binding affinity; also recorded: highest binding affinity | highest IFN-γ secretion | stronger capacity to produce IFN-γ | number of IFN-γ-positive cells (ELISPOT) (CTLs): significant statistical difference; killing rate of peptide-induced CTLs on U87 (U87 (HLA-A *0201+,CT23+)): 31.42 ± 0.85%; killing rate of peptide-induced CTLs on OVCAR-3 [2]: 31.81 ± 9.82%; killing effect of peptide-induced CTLs on HLA-A*0201 negative SKOV3 tumor cells [3]: no killing effect; also recorded: did not exhibit any killing effect; killing rate of P7-induced CTLs on T2 cells loaded with peptide P7 [4]: 64.95 ± 6.09%; killing effect of P7-induced CTLs on T2 cells without loaded peptide P7 [5]: did not exhibit any significant killing effect; also recorded: no killing effect |
| LLASQSLSI [P6] | higher binding affinity | statistical significance compared with NP-CTL | stronger capacity to produce IFN-γ | – |
| MIMENIQEL [P5] | higher binding affinity | – | – | – |
| QLPHTEALL [P4] | higher binding affinity | statistical significance compared with NP-CTL | stronger capacity to produce IFN-γ | – |
| RLSNNVEEL [P2] | higher binding affinity | – | – | – |
| VLCSQPVSI [P3] | moderate | – | – | – |

Source: article PMC10730135 (Human Vaccines & Immunotherapeutics, 2023)
